In ChEMBL document CHEMBL1133431, “1,3-Diarylcycloalkanopyrazoles and diphenyl hydrazides as selective inhibitors of cyclooxygenase-2” (Bioorg Med Chem Lett, 2000) one finds IC50 data, which are given here for 24 molecules.

Structures are written as SMILES.

The IC50 is the concentration at which inhibition is half-maximal.

The target of assay [1] is T1, Prostaglandin G/H synthase 2 (Homo sapiens, UniProt P35354).
T1 sequence (P35354 whole entry): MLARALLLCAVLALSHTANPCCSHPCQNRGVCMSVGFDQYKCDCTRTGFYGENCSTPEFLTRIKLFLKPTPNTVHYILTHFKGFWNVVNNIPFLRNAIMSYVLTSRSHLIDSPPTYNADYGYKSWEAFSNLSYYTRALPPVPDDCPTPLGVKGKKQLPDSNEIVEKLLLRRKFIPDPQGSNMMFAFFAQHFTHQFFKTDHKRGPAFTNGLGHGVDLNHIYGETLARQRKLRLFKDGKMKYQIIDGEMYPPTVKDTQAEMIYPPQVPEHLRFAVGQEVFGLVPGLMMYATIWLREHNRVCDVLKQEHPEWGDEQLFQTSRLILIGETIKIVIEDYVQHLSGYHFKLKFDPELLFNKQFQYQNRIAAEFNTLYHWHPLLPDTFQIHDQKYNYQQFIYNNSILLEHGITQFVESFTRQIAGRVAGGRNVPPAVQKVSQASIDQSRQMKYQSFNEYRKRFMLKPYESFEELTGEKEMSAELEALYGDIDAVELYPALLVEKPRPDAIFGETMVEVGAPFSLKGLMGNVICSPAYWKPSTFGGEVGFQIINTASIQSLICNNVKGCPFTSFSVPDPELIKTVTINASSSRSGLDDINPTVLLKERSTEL
Put plainly: Inhibitory activity against human prostaglandin G/H synthase 2 in ECV-304 cells measured by the presence of PGE-2. Format: cell-based.

Assay [2] deals with Prostaglandin G/H synthase 1 (Homo sapiens, UniProt P23219). In words: Inhibitory activity against human prostaglandin G/H synthase 1 in platelet-rich plasma measured by the presence of thromboxane A2. In short, it runs like this: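 Human peripheral blood drawn into heparin; platelet-rich plasma collected by centrifugation (200×g, 20 min, room temperature) and diluted 1:20 in 0.9% NaCl. Compound or vehicle preincubated 15 min at 37 °C, then stimulated with calcium ionophore A-23187 (free acid) for 15 min at 37 °C, then chilled on ice 5 min. Supernatant thromboxane B2 measured by radioimmunoassay.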
Prostaglandin G/H synthase 1, sequence (P23219 whole entry): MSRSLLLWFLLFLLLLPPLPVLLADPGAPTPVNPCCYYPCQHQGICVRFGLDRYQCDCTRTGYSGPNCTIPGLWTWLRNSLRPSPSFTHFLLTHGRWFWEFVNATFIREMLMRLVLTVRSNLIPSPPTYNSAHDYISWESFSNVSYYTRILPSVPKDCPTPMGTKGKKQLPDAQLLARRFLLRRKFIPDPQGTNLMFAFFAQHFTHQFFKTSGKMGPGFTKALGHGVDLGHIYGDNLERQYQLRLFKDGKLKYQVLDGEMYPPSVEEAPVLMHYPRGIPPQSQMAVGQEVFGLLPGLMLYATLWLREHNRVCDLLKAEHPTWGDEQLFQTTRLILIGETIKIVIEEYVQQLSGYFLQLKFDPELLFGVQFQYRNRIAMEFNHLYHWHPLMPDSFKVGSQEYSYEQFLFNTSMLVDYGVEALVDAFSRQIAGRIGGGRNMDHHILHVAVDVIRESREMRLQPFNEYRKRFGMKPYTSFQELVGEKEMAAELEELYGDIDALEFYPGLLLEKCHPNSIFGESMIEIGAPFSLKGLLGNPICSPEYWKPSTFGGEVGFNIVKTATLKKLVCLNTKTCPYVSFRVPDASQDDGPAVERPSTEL

As for `COc1ccc(-n2nc(-c3ccc(Cl)cc3)c3c2CCC(N(O)C(C)=O)C3)cc1` (configuration not stated), the values for the IC50 in assay [1] and in assay [2] were 2.4 µM and more than 10 µM, respectively.
For `O=C(NNc1ccc(Cl)cc1)c1ccccc1`, the IC50 in assay [1] is 0.53 µM; in assay [2], more than 10 µM.
Take `CS(=O)(=O)c1ccc(-n2nc(-c3ccc(Cl)cc3)c3c2CCCCC3)cc1`: the IC50 in assay [1] is more than 10 µM.
As to `CS(=O)(=O)c1ccc(NNC(=O)c2ccccc2)cc1`, the IC50 in assay [1] and in assay [2] was more than 10 µM in each case.
As for `COc1ccc(NNC(=O)c2ccccc2)cc1`, the IC50 in assay [1] was 0.18 µM; in assay [2], more than 10 µM.
The like results for `CS(=O)(=O)c1ccc(-n2nc(-c3ccc(F)cc3)c3c2CCCC3)cc1` were, in that order, more than 10 µM and more than 10 µM.
For the molecule `COc1ccc(-n2nc(-c3ccc(Cl)cc3)c3c2CCCCC3)cc1`, the IC50 in assay [2] is more than 10 µM.
Turning to `COc1ccc(-n2nc(-c3ccc(Cl)cc3)c3c2CCC(O)C3)cc1` (configuration not stated), the concentration for half-maximal inhibition (IC50) in assay [1] was 0.46 µM; in assay [2], more than 10 µM.
For the molecule `O=C(NNc1ccc(Cl)cc1)c1ccc(Cl)cc1`, the IC50 is 0.34 µM in assay [1] and more than 10 µM in assay [2].
In the same order, the values of `O=C(NNc1ccccc1)c1ccc(Cl)cc1` are 0.33 µM and more than 10 µM.
Consider `O=C(NNc1ccccc1)c1ccccc1`, for which the values for the IC50 in assay [1] and in assay [2] were 10 µM and more than 10 µM, respectively.
`CS(=O)(=O)c1ccc(-n2nc(-c3ccc(Cl)cc3)c3c2CCCC3)cc1`: the half-maximal inhibitory concentration (IC50) in assay [1] and in assay [2] was more than 10 µM each time.
`Clc1ccc(-c2nn(-c3ccc(Cl)cc3)c3c2CCC3)cc1`: the IC50 in assay [1] and in assay [2] was more than 10 µM each time.
Regarding `c1ccc(-c2nn(-c3ccccc3)c3c2CCC3)cc1`, the IC50 in assay [2] is more than 10 µM.
With `Cc1ccc(NNC(=O)c2ccccc2)cc1`, the results for the IC50 in assay [1] and in assay [2] were 0.33 µM and more than 10 µM, respectively.
For the molecule `COc1ccc(NNC(=O)c2ccc(Cl)cc2)cc1`, the IC50 in assay [1] is 0.13 µM; in assay [2], more than 10 µM.
On to `Clc1ccc(-c2nn(-c3ccc(Cl)cc3)c3c2CCCCC3)cc1`, for which the IC50 in assay [2] is more than 10 µM.
`COc1ccc(-n2nc(-c3ccc(Cl)cc3)c3c2CCC(NOC(C)=O)C3)cc1` (configuration not stated): the IC50 in assay [1] and in assay [2] was more than 10 µM each time.
In the case of `CS(=O)(=O)c1ccc(NNC(=O)c2ccc(Cl)cc2)cc1`, the IC50 in assay [1] and in assay [2] was more than 10 µM each time.
Regarding `COc1ccc(C(=O)NNc2ccccc2)cc1`, the IC50 in assay [1] and in assay [2] was more than 10 µM in each case.
For the molecule `COc1ccc(C(=O)NNc2ccc(Cl)cc2)cc1`, the IC50 is 0.47 µM in assay [1] and more than 10 µM in assay [2].
`Cc1ccc(-n2nc(-c3ccc(Cl)cc3)c3c2CCCCC3)cc1`: the IC50 in assay [2] is more than 10 µM.
Same read-out and setting: then `COc1ccc(-n2nc(-c3ccc(Cl)cc3)c3c2CCC(F)C3)cc1` (configuration not stated), with more than 10 µM.
On to `Cc1ccc(NNC(=O)c2ccc(Cl)cc2)cc1`, for which the IC50 in assay [1] is 0.01 µM; in assay [2], more than 10 µM.
